# Assay results of several laboratories.
# Compare with care: the assays were run in different laboratories.
# Target: Dual specificity tyrosine-phosphorylation-regulated kinase 1A (DYRK1A, Homo sapiens, UniProt Q13627)
# Effect on: enzyme activity
# Mode: inhibitor
SMILES,method,concentration,remaining activity
O=c1c2ccccc2[nH]c(=S)n1CCN1CCC(=C(c2ccc(F)cc2)c2ccc(F)cc2)CC1,,0.5 µM,99.9%
O=C(Nc1cnn(-c2csc(C(=O)NC3COC3)c2)c1)Nc1ccccc1Cl,,5 µM,86%
Nc1nc(NC2CCCCC2)sc1C(=O)c1ccccc1,,10 µM,25%
COc1cccc(CCNc2nc3cc(C(=O)O)ccc3c3cnccc23)c1,radiometric,1 µM,12%
CC(C)(C)c1nc(-c2cccc(NS(=O)(=O)c3c(F)cccc3F)c2F)c(-c2ccnc(N)n2)s1,radiometric,1 µM,90%
CC(C)(O)[C@H]1CC[C@H](Nc2ccc3ncc(-c4cccc(C(F)(F)F)c4)n3n2)CC1,,1 µM,22.1%
O=C(O)c1ccc2c(c1)nc(NCCc1ccccc1)c1ncncc12,radiometric,1 µM,19%
FC(F)c1nc2ccccc2n1-c1nc(N2CCOCC2)nc(N2CCOCC2)n1,,10 µM,78%
O=C(O)c1ccc2c(c1)nc(Nc1cccc(F)c1)c1ccncc12,radiometric,1 µM,0%
O=C(Nc1cnn(-c2csc(C(=O)NC3COC3)c2)c1)Nc1c(F)cccc1Cl,,5 µM,75.1%
O=C(O)c1ccc2c(c1)nc(Nc1ccc(Cl)cc1)c1ncncc12,radiometric,1 µM,3%
COc1ccc(C(=O)Nc2sc3c(c2C(N)=O)CCCC3)cc1OC,,0.5 µM,97.4%
COc1cc(Nc2cnc(C#N)c(O[C@H](C)CN(C)C)n2)ncc1-c1cnn(C)c1,radiometric,10 µM,79%
O=c1cc(-c2cccc3c2Sc2ccccc2S3)oc(N2CCOCC2)c1,,0.5 µM,95%
Nc1nc(Nc2ccccc2)sc1C(=O)c1c(F)cccc1F,,10 µM,10%
